Data set [1] can be described thus: Antioxidant activity assessed as DPPH radical scavenging activity after 10 mins. It counts as physicochemical. The method, boiled down: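 Freshly prepared DPPH solution in test tubes; analogue solutions (1 mM–1 µM) added to a final volume of 2.25 mL. Absorbance read at 515 nm after 10 min. References prepared as 1 mM methanol stocks. IC50 calculated from at least three independent experiments.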
(DPPH is a stable violet radical that fades when it is reduced.)

Data set [2] can be described thus: Inhibition of xanthine oxidase in human MKN28 cells assessed as inhibition of xanthine oxidase-induced cell damage by measuring cell viability at 10 to 200 uM after 48 hrs by MTT assay. Format: cell-based. Conditions: mkn-28, 48 h. In outline: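 MKN28 cells pre-incubated with compounds (10–200 µM) for 1–48 h, washed, then exposed for 2 h to xanthine (1 mM) plus xanthine oxidase to induce oxidative stress. Controls were serum-free medium alone, and serum-free medium followed by X–XO. Viability read by MTT assay. Mean ± SD from three separate experiments run in duplicate.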
For orientation: Formazan colour is commonly taken as a measure of viable cells.

The nature of data set [3]: Toxicity in human MKN28 cells assessed as cell viability at 10 to 200 uM after 48 hrs by MTT assay. As to conditions: read-out: Activity. Format: cell-based, MKN-28. The method, boiled down:
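MKN28 cells incubated under basal conditions with compounds (10–200 µM) for 1–48 h, with serum-free medium as control. Viability read by MTT assay. Mean ± SD from three separate experiments run in duplicate.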

The IC50 is the concentration at which inhibition is half-maximal. In the case of `COc1cc([C@H]2Oc3cc(-c4oc5cc(O)cc(O)c5c(=O)c4O)ccc3O[C@@H]2CO)ccc1O`, the IC50 in data set [1] stood at 27 µM.
In the case of `COc1cc([C@H]2Oc3cc([C@H]4Oc5cc(O)cc(O)c5C(=O)[C@@H]4O)ccc3O[C@H]2COP(=O)([O-])OC2O[C@H](CO)[C@@H](O)[C@H](O)[C@H]2O)ccc1O.[Na+]` (stereo partly specified), the Activity in data set [2] is 42.7%. In data set [1], the IC50 was found to be 302 µM. For the same molecule, the viability at 48 h, up to 200 µM in data set [3] stood at 89.2%.
The corresponding values for `COc1cc([C@H]2Oc3cc([C@H]4Oc5cc(O)cc(O)c5C(=O)[C@@H]4O)ccc3O[C@H]2COP(=O)([O-])OC2O[C@H](CO)[C@H](OC3O[C@H](CO)[C@H](O)[C@H](O)[C@H]3O)[C@H](O)[C@H]2O)ccc1O.[Na+]` (stereo partly specified) are 48.4%, 155 µM and 91.8%.
The corresponding values for `COc1cc(C2Oc3cc([C@H]4Oc5cc(O)cc(O)c5C(=O)[C@@H]4O)ccc3OC2CO)ccc1O` (stereo partly specified) [SILIBININ] are 42.4%, 392 µM and 45.3%.
The corresponding values for `COc1cc([C@H]2Oc3cc([C@H]4Oc5cc(O)cc(O)c5C(=O)[C@@H]4O)ccc3O[C@H]2COP(=O)([O-])OC2O[C@H](CO)[C@@H](O)[C@H](O)[C@@H]2O)ccc1O.[Na+]` (stereo partly specified) are 42.3%, 108 µM and 89.5%.
For `COc1cc([C@H]2Oc3cc([C@H]4Oc5cc(O)cc(O)c5C(=O)[C@@H]4O)ccc3O[C@H]2COP(=O)([O-])OC2O[C@H](CO)[C@H](O)[C@H](O)[C@H]2O)ccc1O.[Na+]` (stereo partly specified), the Activity in data set [2] is listed as 42.8%. In addition, in data set [1], the IC50 was 233 µM. In addition, the viability at 48 h, up to 200 µM in data set [3] came out at 84.1%.

Source of the values: ChEMBL document CHEMBL3352053, “New silibinin glyco-conjugates: synthesis and evaluation of antioxidant properties” (Bioorg Med Chem Lett, 2014).
